Laboratory results as given in ChEMBL document CHEMBL4038281, “Competitive protein tyrosine phosphatase 1B (PTP1B) inhibitors, prenylated caged xanthones from Garcinia hanburyi and their inhibitory mechanism” (Bioorg Med Chem, 2017).
Activity calls are given as the source filed them. No cut-off for these calls is given here.

Tests used:
[1] = molecular target: T1, Tyrosine-protein phosphatase non-receptor type 1 (Homo sapiens) (UniProt P18031); assay: Inhibition of recombinant human PTP1B (1 to 322 residues) expressed in Escherichia coli using pNPP as substrate incubated for 10 mins measured for 30 mins by spectrometric analysis
T1 sequence (whole entry): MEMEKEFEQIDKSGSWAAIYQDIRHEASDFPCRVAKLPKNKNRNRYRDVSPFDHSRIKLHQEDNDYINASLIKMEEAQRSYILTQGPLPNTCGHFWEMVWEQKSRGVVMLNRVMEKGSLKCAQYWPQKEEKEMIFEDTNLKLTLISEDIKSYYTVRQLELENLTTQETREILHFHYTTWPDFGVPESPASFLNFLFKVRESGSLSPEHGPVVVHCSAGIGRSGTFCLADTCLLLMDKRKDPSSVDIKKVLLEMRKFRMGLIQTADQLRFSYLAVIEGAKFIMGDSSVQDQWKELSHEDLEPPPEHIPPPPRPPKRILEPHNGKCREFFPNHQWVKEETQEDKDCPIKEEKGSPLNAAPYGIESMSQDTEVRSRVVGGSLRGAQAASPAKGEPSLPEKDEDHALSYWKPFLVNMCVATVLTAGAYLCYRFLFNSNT
Procedure, shortened: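 Enzyme (1 mg/mL stock) was mixed with sample in DMSO and 4 mM pNPP stock in 25 mM Tris-HCl pH 7.5, 1 mM EDTA, 2 mM b-mercaptoethanol and 1 mM DTT.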

[2] = molecular target: T1, Tyrosine-protein phosphatase non-receptor type 1 (Homo sapiens); conditions: 11.7 to 47.1 uM
[3] = molecular target: T1, Tyrosine-protein phosphatase non-receptor type 1 (Homo sapiens); conditions: 49.5 to 198.1 uM
[4] = molecular target: T1, Tyrosine-protein phosphatase non-receptor type 1 (Homo sapiens); assay: Competitive inhibition of recombinant human PTP1B (1 to 322 residues) expressed in Escherichia coli at 52.6 to 210.6 uM using pNPP as substrate by Line-weaver burk plot method
Procedure, shortened: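 PTP1B activity was followed by pNPP hydrolysis at 405 nm in 25 mM Tris-HCl pH 7.5 with 1 mM EDTA, 2 mM b-mercaptoethanol and 1 mM DTT, at 37 °C, with compound added in DMSO. Initial velocities were taken across substrate and inhibitor concentrations. Km and Vmax came from Lineweaver-Burk plots, with Dixon plots also used, and the Kik/Kiv ratio was calculated after Yang et al.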

[5] = molecular target: T1, Tyrosine-protein phosphatase non-receptor type 1 (Homo sapiens); conditions: 457.3 to 1829.3 uM
[6] = molecular target: T1, Tyrosine-protein phosphatase non-receptor type 1 (Homo sapiens); conditions: 12.4 to 49.6 uM
[7] = molecular target: T1, Tyrosine-protein phosphatase non-receptor type 1 (Homo sapiens); conditions: 0.47 uM
[8] = molecular target: T1, Tyrosine-protein phosphatase non-receptor type 1 (Homo sapiens); assay: Competitive inhibition of recombinant human PTP1B (1 to 322 residues) expressed in Escherichia coli at 99.4 to 397.8 uM using pNPP as substrate by Line-weaver burk plot method
Procedure, shortened: (§1)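 Kinetics with pNPP substrate in 25 mM Tris-HCl (pH 7.5), 1 mM EDTA, 2 mM b-mercaptoethanol, 1 mM DTT, 37 °C. Initial velocities were recorded at several substrate and inhibitor concentrations and read at 405 nm. Vmax and Km came from Lineweaver-Burk plots, and the Kik/Kiv ratio was calculated per Yang et al.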

[9] = molecular target: T1, Tyrosine-protein phosphatase non-receptor type 1 (Homo sapiens); assay: Competitive inhibition of recombinant human PTP1B (1 to 322 residues) expressed in Escherichia coli at 11.8 to 47.2 uM using pNPP as substrate by Line-weaver burk plot method; procedure, shortened: as §1

## CO[C@@H]1C2C(=O)c3c(O)c(C/C=C(\C)CCC=C(C)C)c(O)c(CC=C(C)C)c3O[C@@]23[C@H]2C[C@@H]1C(=O)[C@]3(C/C=C(/C)C(=O)O)OC2(C)C (stereo not given in full)
[1]
  inhibition: Dose-dependent effect
[2]
  inhibition: Active

## CC(C)=CCC/C(C)=C/Cc1c(O)c(CC=C(C)C)c2c(c1O)C(=O)C1=C[C@@H]3C[C@H]4C(C)(C)O[C@@](C/C=C(/C)C(=O)O)(C3=O)[C@@]14O2
[1]
  inhibition: Dose-dependent effect
[3]
  inhibition: Active

## CO[C@@H]1C2C(=O)c3c(O)c4c(c(CC=C(C)C)c3O[C@@]23[C@H]2C[C@@H]1C(=O)[C@]3(C/C=C(/C)C(=O)O)OC2(C)C)OC(C)(C)C=C4 (stereo not given in full)
[1]
  inhibition: Dose-dependent effect
[4]
  inhibition: Active

## CC(C)=CCc1c2c(c(O)c3c1O[C@]14C(=C[C@@H]5C[C@H]1C(C)(C)O[C@@]4(/C=C(/C)CO)C5=O)C3=O)C=CC(C)(C)O2
[1]
  inhibition: Dose-dependent effect
[5]
  inhibition: Active

## CC(C)=CCC[C@]1(C)C=Cc2c(O)c3c(c(CC=C(C)C)c2O1)O[C@]12C(=C[C@@H]4C[C@H]1C(C)(C)O[C@@]2(C/C=C(/C)C(=O)O)C4=O)C3=O
[6]
  inhibition: Active
[1]
  inhibition: Dose-dependent effect
[7]
  TDI: Active

## COC1=C2C(=O)c3c(O)c4c(c(CC=C(C)C)c3O[C@@]23[C@H]2C[C@@H]1C(=O)[C@]3(CC=C(C)C)OC2(C)C)O[C@](C)(CCC=C(C)C)C=C4
[1]
  inhibition: Dose-dependent effect
[8]
  inhibition: Active

## CO[C@@H]1C2C(=O)c3c(O)c4c(c(CC=C(C)C)c3O[C@@]23[C@H]2C[C@@H]1C(=O)[C@]3(C/C=C(/C)C(=O)O)OC2(C)C)O[C@](C)(CCC=C(C)C)C=C4 (stereo not given in full)
[1]
  inhibition: Dose-dependent effect
[9]
  inhibition: Active
